ChEMBL document CHEMBL1125629, “Beta-substituted beta-phenylpropionyl chymotrypsins. Structural and stereochemical features in stable acyl enzymes” (J Med Chem, 1991)

How the values were obtained:
[1] = kd ratio measured as the kd(fast)/kd(slow) values; assay type: ADME
Procedure, shortened: (§1)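 Proflavin displacement: ester 90 μM (from DMSO) added to α-chymotrypsin 90 μM and proflavin 9 μM (final) in 0.1 M phosphate pH 7.2 at 25 °C. Return of A466 was followed, and the slope of semilog absorbance versus time gave kd. Racemic esters gave biphasic curves yielding kd(fast) and kd(slow), and their ratio approximates deacylation enantioselectivity.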

[2] = Deacylation rate constant(Kd slow) was determined by proflavin displacement assay; procedure, shortened: as §1
[3] = Deacylation rate constant(Kd fast) was determined by proflavin displacement assay; procedure, shortened: as §1
[4] = Second order rate constant for acylation( ka/Ks); assay type: ADME
Procedure, shortened: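 Competitive substrate assay with α-chymotrypsin (25 nM, active-site titrated) in 0.1 M phosphate buffer pH 7.2, 25 °C. MeO-Suc-Ala-Ala-Pro-Phe pNA was at 128 μM with ester at 10–350 μM, DMSO present. A410 followed for up to 300 s, and k_obs came from semilog plots in triplicate. ka and KS were obtained from I0/k_obs versus I0 by Main's equation (KM 50 μM).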

[5] = Binding constant of the compound
[6] = Acylation rate constant was determined

Work on `CC(=O)N[C@@H](CC(=O)Oc1ccc([N+](=O)[O-])cc1)c1ccccc1` yielded a Ratio [1] of 785, a Kd [2] of 0.00033 s⁻¹ and a Kd [3] of 0.0262 s⁻¹.
`C=C(C)C[C@H](CC(=O)Oc1ccc([N+](=O)[O-])cc1)c1ccccc1` showed a Ratio [1] of 3 and a Kd [2] of 0.00112 s⁻¹.
Molecule `CC(=O)C[C@H](CC(=O)Oc1ccc(C#N)cc1)c1ccccc1` has a Ratio [4] of 2000 M⁻¹ s⁻¹, a Ks [5] of 630 µM and a Ka [6] of 73 min⁻¹.
Work on `NC(=O)CC(CC(=O)Oc1ccc([N+](=O)[O-])cc1)c1ccccc1` (stereo not given) yielded a Ratio [1] of 31, a Kd [2] of 8.3e-05 s⁻¹ and a Kd [3] of 0.00257 s⁻¹.
Molecule `C=C(C)C[C@@H](CC(=O)Oc1ccc([N+](=O)[O-])cc1)c1ccccc1` has a Ratio [1] of 3 and a Kd [3] of 0.00287 s⁻¹.
With `C=C(C)CC(CC(=O)Oc1ccc([N+](=O)[O-])cc1)c1ccccc1` (stereo not given) the Kd [2] was 0.0027 s⁻¹ and the Kd [3] was 0.0027 s⁻¹.
With `CCC(=O)NC(CC(=O)Oc1ccc([N+](=O)[O-])cc1)c1ccccc1` (stereo not given) the Ratio [1] was 1500, the Kd [2] was 4.83e-05 s⁻¹ and the Kd [3] was 0.0725 s⁻¹.
With `CC(=O)OC(CC(=O)Oc1ccc([N+](=O)[O-])cc1)c1ccccc1` (stereo not given) the Ratio [1] was 7, the Kd [2] was 0.00017 s⁻¹ and the Kd [3] was 0.00112 s⁻¹.
Work on `CC(=O)C[C@@H](CC(=O)Oc1ccc(C#N)cc1)c1ccccc1` yielded a Ratio [4] of 11000 M⁻¹ s⁻¹, a Ks [5] of 91 µM and a Ka [6] of 58 min⁻¹.
Work on `O=C1CC(c2ccccc2)CC(=O)O1` yielded a Kd [2] of 0.0034 s⁻¹ and a Kd [3] of 0.0034 s⁻¹.
With `C=C1C[C@H](c2ccccc2)CC(=O)O1` (stereo in doubt; 1 (R)) the Ratio [4] was 12000 M⁻¹ s⁻¹, the Kd [2] was 4.83e-05 s⁻¹ and the Ks [5] was 51 µM. It also gave a Ka [6] of 35 min⁻¹.
`COC(=O)CC(CC(=O)Oc1ccc([N+](=O)[O-])cc1)c1ccccc1` (stereo not given) showed a Ratio [1] of 49, a Kd [2] of 0.0008 s⁻¹ and a Kd [3] of 0.039 s⁻¹.
For `O=C(CC(NC(=O)C(F)(F)F)c1ccccc1)Oc1ccc([N+](=O)[O-])cc1` (stereo not given), the Kd [2] was 0.000105 s⁻¹ and the Kd [3] was 0.000105 s⁻¹.
`O=CNC(CC(=O)Oc1ccc([N+](=O)[O-])cc1)c1ccccc1` (stereo not given) showed a Ratio [1] of 92, a Kd [2] of 0.00065 s⁻¹ and a Kd [3] of 0.0597 s⁻¹.
In the case of `CC(=O)CC(CC(=O)Oc1ccc([N+](=O)[O-])cc1)c1ccccc1` (stereo not given), the Ratio [1] is reported as 42, the Kd [2] is reported as 6e-05 s⁻¹ and the Kd [3] is reported as 0.0025 s⁻¹.
In the case of `N#CCC(CC(=O)Oc1ccc([N+](=O)[O-])cc1)c1ccccc1` (stereo not given), the Ratio [1] is reported as 257, the Kd [2] is reported as 0.000583 s⁻¹ and the Kd [3] is reported as 0.15 s⁻¹.
Molecule `O=CCC(CC(=O)Oc1ccc([N+](=O)[O-])cc1)c1ccccc1` (stereo not given) has a Ratio [1] of 180, a Kd [2] of 8.3e-05 s⁻¹ and a Kd [3] of 0.015 s⁻¹.
Work on `O=C(CCc1ccccc1)Oc1ccc([N+](=O)[O-])cc1` yielded a Kd [2] of 0.25 s⁻¹ and a Kd [3] of 0.25 s⁻¹.
`C=C1C[C@H](c2ccccc2)CC(=O)O1` (stereo in doubt; 1 (S)) gave a Ratio [4] of 38000 M⁻¹ s⁻¹, a Ratio [1] of 59 and a Ks [5] of 8 µM. For the same molecule, the Ka [6] was 17 min⁻¹ and the Kd [3] was 0.00283 s⁻¹.
`C=C(C)C[C@H](CC(=O)O)c1ccccc1` gave a Kd [2] of 3.83e-05 s⁻¹.
`CC(C)CC(CC(=O)Oc1ccc([N+](=O)[O-])cc1)c1ccccc1` (stereo not given) showed a Kd [2] of 0.0016 s⁻¹ and a Kd [3] of 0.0016 s⁻¹.
`O=C(CC(NC(=O)c1ccccc1)c1ccccc1)Oc1ccc([N+](=O)[O-])cc1` (stereo not given) gave a Ratio [1] of 1200, a Kd [2] of 0.000417 s⁻¹ and a Kd [3] of 0.5 s⁻¹.
